Experimental data reported in ChEMBL document CHEMBL1158383, “Synthesis and blood glucose lowering effect of novel pyridazinone substituted benzenesulfonylurea derivatives” (2009).

Key:
[1] = test system: Rattus norvegicus; test: Antidiabetic activity in streptozotocin-induced NIDDM Wistar albino rat model assessed as inhibition of rise of blood glucose level at 20 mg/kg, po administered 15 mins prior to glucose challenge measured after 90 mins of glucose loading by glucose oxidase-peroxidase colorimetric method; format: functional
How it was run: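 n2-STZ model: STZ 100 mg/kg in fresh 0.1 M citrate pH 4.5 given i.p. to 2-day-old pups (6–8 g), weaned for 4 weeks. Diabetic rats had fasting glucose >140 mg/dl and >200 mg/dl 2 h after oral glucose. Overnight-fasted groups of six got a 1% CMC suspension p.o. 15 min before glucose 2 g/kg p.o. GOD-POD at 505 nm before and at 90 min; reduction set against the control rise.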

[2] = test system: Rattus norvegicus; test: Antidiabetic activity in normal Wistar albino rat assessed as inhibition of rise of blood glucose level at 20 mg/kg, po administered 15 mins prior to glucose challenge measured after 90 mins of glucose loading by glucose oxidase-peroxidase colorimetric method; format: functional
How it was run: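 Wistar albino rats of either sex (160–200 g), fasted overnight, in groups of six. Dosed p.o. at 10 ml/kg, suspended in 1% CMC in distilled water; vehicle controls. Glucose 2 g/kg p.o. given 15 min after dosing. Retro-orbital blood taken just before and 90 min after glucose; glucose read by GOD-POD quinoneimine at 505 nm. Percent reduction taken against the control rise, set as 100%.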

Structure (SMILES)	inhibition in vivo at 20 mg/kg [1] [%]	inhibition in vivo at 20 mg/kg [2] [%]
CCCNC(=O)NS(=O)(=O)c1ccc(-n2nc(-c3ccc(C)cc3)ccc2=O)cc1	109	80.5
Cc1ccc(-c2ccc(=O)n(-c3ccc(S(=O)(=O)NC(=O)NC4CCCCC4)cc3)n2)cc1	110	79.9
CCCCNC(=O)NS(=O)(=O)c1ccc(-n2nc(-c3ccccc3)ccc2=O)cc1	111	67.4
O=C(NC1CCCCC1)NS(=O)(=O)c1ccc(-n2nc(-c3ccc(Cl)cc3)ccc2=O)cc1	114	59
CCCNC(=O)NS(=O)(=O)c1ccc(-n2nc(-c3ccc(Cl)cc3)ccc2=O)cc1	122	74.3
O=C(NCc1ccccc1)NS(=O)(=O)c1ccc(-n2nc(-c3ccc(Cl)cc3)ccc2=O)cc1	111	61.6
CCCCNC(=O)NS(=O)(=O)c1ccc(-n2nc(-c3ccc(OC)cc3)ccc2=O)cc1	25.6	43.7
CCCCNC(=O)NS(=O)(=O)c1ccc(-n2nc(-c3ccc(C)cc3)ccc2=O)cc1	109	86.6
O=C(NC1CCCCC1)NS(=O)(=O)c1ccc(-n2nc(-c3ccccc3)ccc2=O)cc1	86.2	52.1
CCCCNC(=O)NS(=O)(=O)c1ccc(-n2nc(-c3ccc(Cl)cc3)ccc2=O)cc1	100	66
Cc1cc(-c2ccc(=O)n(-c3ccc(S(=O)(=O)NC(=O)NC4CCCCC4)cc3)n2)ccc1Cl	55.2	62.1
Cc1ccc(-c2ccc(=O)n(-c3ccc(S(=O)(=O)NC(=O)NCc4ccccc4)cc3)n2)cc1	119	64.9
CCCNC(=O)NS(=O)(=O)c1ccc(-n2nc(-c3ccccc3)ccc2=O)cc1	125	77.2
Cc1ccc(S(=O)(=O)NC(=O)NN2CC3CCCC3C2)cc1 (stereo not drawn) [GLICLAZIDE]	107	135
